From PubChem BioAssay
MT stabilizer = microtubule stabilizers in HeLa cells, primary screen, imaging, high-content imaging | HeLa tubulin immunostaining HCS, 24 h; share of cells brighter than vehicle mean+2SD | AID 2205, 2009 | hit rate 0.83% among 200,000 | % tubulin-high responders, % at 10 µM;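 active = plate Z-score above 3 for both tubulin-high and condensed-nucleus cell shares, with cell loss under 80%, at 10 µM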;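 note: anti alpha tubulin signal scored within the nucleus-defined area of each cell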
BaF3 tox = parental Ba/F3 cell viability inhibition, counter-screen for JAK2V617F inhibitor project, murine pro-B, CellTiter-Glo luminescence; CellTiter-Glo ATP luminescence; inhibition, % at 5.6 µM; hit rate 1.1% among 220,000;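 active = inhibition above a per-campaign cutoff, the mean inhibition of all tested compounds plus 3 SD, cut at about 27% in these data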
Ba/F3 V617F tox = reduced viability of JAK2V617F-dependent Ba/F3 cells, primary screen, JAK2V617F inhibitor project, cell-based, Ba/F3 EpoR-JAK2V617F, luminescence | inhibition, % at 5.6 µM | hit rate 1.1% among 220,000 | ATP luminescence;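 active = inhibition above the campaign mean plus 3 SD over all tested compounds, cut at about 24% in these data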;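 note: cytokine-independent growth of Ba/F3 cells driven by EpoR plus mutant JAK2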
Lmaj promast = Leishmania major promastigote growth inhibition, primary screen; Leishmania major promastigotes, resazurin fluorescence viability; inhibition, % at 10 µM; hit rate 9% among 200,000; AID 1063, 2008; in the data active = inhibition above about 50%;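 note: promastigotes grown with compound for 44 hours at 28 °C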
APP 5UTR inh = inhibitors of APP translation via 5'UTR reporter, primary screen, APP 5'UTR luciferase, SH-SY5Y cells | hit rate 0.82% among 190,000 | inhibition, % at 2 µM | SH-SY5Y APP 5'UTR-luciferase reporter, luminescence;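 active = inhibition above a set limit, derived from the sample mean plus 3 SD, cut at about 45% in these data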
bCat nuc transl = modulators of beta-catenin nuclear translocation, primary screen, imaging, HeLa cells, immunofluorescence, high-content; hit rate 0.3% among 190,000; nuclear translocation activity, % at 5 µM; AID 1665, 2009;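 active = nuclear translocation activity above 50% at 5 µM, with a well cell count of 50 or more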;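 note: per-cell ratio of nuclear to cytoplasmic median beta-catenin stain intensity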
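Test system: human HeLa cells, native beta-catenin. Compound dosing: 5 µM primary single dose, 0.1% DMSO, 0.02–20 µM confirmation series. Incubation: compound exposure 24 h at 37°C. Detection: beta-catenin immunostaining with DAPI counterstain, 20x imaging, 6 fields/well. Read-out basis: Nuclear/cytoplasmic beta-catenin signal ratio, % activation.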
Lmaj promast 1uM = Leishmania major promastigote growth inhibition, confirmation, 1 µM repeat of primary hits; shares compounds with Lmaj promast; L. major promastigote growth, resazurin fluorescence, 48 h; inhibition, % at 1 µM; hit rate 13% among 1,100;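 active = inhibition above about 50% in both repeat tests, limit read from the data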
Each line names hits and unclear results; the compound was inactive in the other large screens (follow-up assays come after a bar, where shown). Shown are actives, neighbours in structure and some others; about 9.6% of the full set was active somewhere.

Fc1ccc(OCCOCCOc2cccc3[nH]ccc23)cc1	none
COc1cc(OC)c(C(=O)OCC(=O)N(Cc2ccccc2)C(C)(C)C)cc1OC	none
CCOc1ccc(CNC(=O)CCc2cn(Cc3ccccc3)c3ccccc23)cc1	none
Clc1ccc(-c2nnc(-c3ccco3)nc2N2CCCCC2)cc1	Lmaj promast 64.4 (no result: bCat nuc transl) | Lmaj promast 1uM inactive
CCN(CC)CCOc1cc2c(nn1)Oc1ccccc1N2C	Lmaj promast 100 | Lmaj promast 1uM inactive
COCCNC(=O)c1noc2c1CCc1cc(OC)ccc1-2	none
Cc1ccc(-n2c(-c3ccccc3)nnc2-c2cccs2)cc1	none
COc1ccc2nc3ccccc3nc2c1NC(=O)c1ccc(Cl)cc1Cl	none
CCN(CC)CCOC(=O)C12CC3CC(CC(C3)C1)C2	Lmaj promast 97.0 | Lmaj promast 1uM inactive
c1cc2c(cc1C1CCCCC1)c1c3n2CCN=C3CCC1	Lmaj promast 101 | Lmaj promast 1uM inactive
Cc1cc(NC(=O)COC(=O)c2cc(S(=O)(=O)N(C)c3ccccc3)ccc2Cl)no1	none (no result: MT stabilizer, Lmaj promast, APP 5UTR inh)
O=C(O)CCNC(=O)c1ccc(Br)o1	none
COC(=O)C(CC(=O)c1ccc(Br)cc1)n1ccnc1 (configuration not stated)	Lmaj promast 78.8 | Lmaj promast 1uM inactive
CCCCOC(=O)C1=C(C)Nc2ncnn2C1c1cc(OC)c(OC)cc1OC (configuration not stated)	none
Cc1ccc(/C=N/Nc2nncc(-c3ccccc3)n2)o1	none
CC1COC(Cn2c3ccccc3c3ccccc32)O1 (configuration not stated)	none (no result: MT stabilizer, Lmaj promast, APP 5UTR inh)
CCOc1ccc(CCNC(=O)C2CCN(S(=O)(=O)N3CCOCC3)CC2)cc1OCC	none (no result: bCat nuc transl)
CCCCN1C2CCCC1CC(NC(=O)C1CCCCC1)C2 (configuration not stated)	Lmaj promast 88 | Lmaj promast 1uM inactive
Cc1cccc(C)c1NC(=O)NC1(C(=O)NCCCN2CCOCC2)CCCCC1	none (no result: bCat nuc transl)
COc1cc(CCC(C)=O)ccc1OC(=O)c1c(F)cccc1Cl	none (no result: MT stabilizer, Lmaj promast, APP 5UTR inh)
O=c1c2sc3nc(N4CCOCC4)c4c(c3c2ncn1CCc1ccccc1)CCCC4	Lmaj promast 73.8 | Lmaj promast 1uM inactive
Cc1nc(Oc2ccccc2)c2ccccc2n1	Lmaj promast 57 | Lmaj promast 1uM inactive
COc1ccc([N+](=O)[O-])cc1NC(=O)c1cn(-c2ccc(C)c(C)c2)c(=O)c2ccccc12	none
Cc1c(Cl)cccc1NC(=O)Nc1ccccc1C(N)=O	none
CC12COC3(P(=O)(c4ccccc4)c4ccccc4)CC1CCC23CP(=O)(c1ccccc1)c1ccccc1 (configuration not stated)	Lmaj promast 62 | Lmaj promast 1uM inactive
COc1ccc(-n2c(C)cc(C(=O)CSc3nn4c(=O)c(C(C)(C)C)nnc4s3)c2C)cc1	Lmaj promast 64.0 | Lmaj promast 1uM inactive
CN(C)S(=O)(=O)c1cccc(-c2cn3cc(Cl)ccc3n2)c1	Lmaj promast 99 (no result: bCat nuc transl) | Lmaj promast 1uM inactive
Cn1c(=O)c2c(ncn2CC(=O)N/N=C/C=C/c2ccccc2[N+](=O)[O-])n(C)c1=O	none (no result: MT stabilizer, Lmaj promast, APP 5UTR inh)
Cc1cc(Sc2nc(N(C)C)nc(N(C)C)n2)nc(Cl)n1	none
CC(C)c1ccc(/C=N/Nc2ccc(C(=O)O)cc2)cc1	Lmaj promast 57 | Lmaj promast 1uM inactive
CCCCN(C(=O)NC(=O)C1=C(N2CCOCC2)/C(=C/c2ccccc2)CC1)S(C)(=O)=O	none
Nc1nn(-c2ccccc2)c(N)c1N=Nc1ccc2c(c1)OCO2	MT stabilizer 25, BaF3 tox 64, Ba/F3 V617F tox 78, Lmaj promast 87, bCat nuc transl 78 | Lmaj promast 1uM 79
CCC(=O)N1CCc2cc(S(=O)(=O)N3CCc4ccccc4C3)ccc21	none (no result: bCat nuc transl)
CC(C)C[C@H](NC(=O)OC(C)(C)C)C(=O)N/N=C/C1=Cc2ccccc2OC1C (some centres not stated)	Lmaj promast 98.1, bCat nuc transl inconclusive | Lmaj promast 1uM inactive
Cc1cc(C)c(C(=O)c2ccc(C(=O)N(C(C)C)C(C)C)cc2)c(C)c1	Lmaj promast 86 (no result: APP 5UTR inh, bCat nuc transl) | Lmaj promast 1uM inactive
CC1CN(Cc2ccccc2Cl)CC(C)O1 (configuration not stated)	none
CNCc1ccccc1OCc1ccc(F)cc1	none
COc1ccc(Cl)cc1-c1nc(SCC(=O)N(C)CCC#N)n[nH]1	none
Fc1ccc(N2CCN(Cc3cn[nH]c3-c3ccccc3)CC2)cc1	none (no result: MT stabilizer, Lmaj promast, APP 5UTR inh)
O=c1[nH]c(SCc2nc3c(cnn3-c3ccccc3)c(=O)[nH]2)nc2ccccc12	none
CCC(C)(c1nnnn1-c1c(C)cccc1C)N(N=O)c1ccccc1Cl (configuration not stated)	Lmaj promast 100.1 | Lmaj promast 1uM 95.2
COc1ccc(N2CCN(C(=O)CCNC(=O)c3ccccc3)CC2)cc1	none
Cc1c([N+](=O)[O-])nnn1-c1cc(Cl)cc(Cl)c1	Lmaj promast 50 | Lmaj promast 1uM inactive
N#Cc1ccc(-c2csc(NC3=NCCCCC3)n2)cc1	Lmaj promast 87.1 (no result: bCat nuc transl) | Lmaj promast 1uM inactive
CCC(C)(C)c1ccc(Oc2ccc(N)cc2)cc1	Lmaj promast 95, APP 5UTR inh 80 | Lmaj promast 1uM inactive
O=C1N/C(=N/S(=O)(=O)Cc2ccccc2)S/C1=C/c1ccc2c(c1)OCO2	none (no result: MT stabilizer, Lmaj promast, APP 5UTR inh)
C(=C/c1nccc2c1[nH]c1ccccc12)/c1ccc2c(c1)OCO2	Lmaj promast 96 | Lmaj promast 1uM inactive
N=C(N)CCCOc1ccccc1-c1ccccc1	Lmaj promast 53.2 | Lmaj promast 1uM inactive
CC(=O)N1CCN(CC(O)COc2ccc(OCc3ccccc3)cc2)CC1 (configuration not stated)	none (no result: bCat nuc transl)
O=C(COC(=O)CNC(=O)c1ccc(Cl)cc1Cl)Nc1ccc(N2CCOCC2)cc1	none
C=C(C)C1Cc2c(C)nn(-c3cccc4ccccc34)c2C1 (configuration not stated)	Lmaj promast 61.3 (no result: bCat nuc transl) | Lmaj promast 1uM inactive
CC(C)(C)C(=O)/C=c1\[nH]c(=O)/c(=C\c2ccc(F)cc2)s1	Lmaj promast 73.2 | Lmaj promast 1uM inactive
COc1ccc2cc3[n+](cc2c1OC)CCc1cc2c(cc1-3)OCO2	BaF3 tox 63, Ba/F3 V617F tox 72, Lmaj promast 100 (no result: bCat nuc transl) | Lmaj promast 1uM 76
CCCCCCCCCCCCCCCCn1cc[n+](C)c1	MT stabilizer 71.8, BaF3 tox 68.8, Ba/F3 V617F tox 97.9, Lmaj promast 100.5 | Lmaj promast 1uM 98.6
Cc1ccccc1NC(=S)N(Cc1ccccn1)Cc1ccccc1Cl	none
Cc1cccc2c(CC(=O)O)noc12	Lmaj promast 79.2 | Lmaj promast 1uM inactive
O=C(NC1CC1)c1cccc(Nc2ccc(-c3ccc4c(c3)OCCO4)nn2)c1	Lmaj promast 50.4 (no result: bCat nuc transl) | Lmaj promast 1uM inactive
